# Data published in ChEMBL document CHEMBL1208690, “A novel aryl-hydrazide from the marine lichen Lichina pygmaea: isolation, synthesis of derivatives, and cytotoxicity assays” (Bioorg Med Chem Lett, 2010).
# Assays:
# B16 [1] = assay: Cytotoxicity activity against mouse B16 cells at 50 uM after 24 hrs by NRU assay; type: functional; details: B16, 24 h
# Procedure, shortened: (§1)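 Neutral red uptake assay. A375 cells were seeded at 12×10³ and B16 at 10×10³ cells/well, then incubated 24 h at 37 °C in humidified 5% CO₂. Cells were exposed to compound dilutions in RPMI for 24 or 48 h. Dye was extracted with ethanol/acetic acid/water (50:1:49) and A540 read. IC50 was taken graphically from concentration-effect curves.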
# B16 [2] = assay: Cytotoxicity activity against mouse B16 cells at 50 uM after 48 hrs by NRU assay; type: functional; details: B16, 48 h; procedure, shortened: as §1
# B16 [3] = assay: Cytotoxicity activity against mouse B16 cells after 48 hrs by NRU assay; type: functional, cell-based; details: B16, 48 h; procedure, shortened: as §1
# A-375 [4] = assay: Cytotoxicity activity against human A375 cells after 48 hrs by NRU assay; type: functional, cell-based; details: A-375, 48 h; procedure, shortened: as §1
# A-375 [5] = assay: Cytotoxicity activity against human A375 cells at 50 uM after 48 hrs by NRU assay; type: functional; details: A-375, 48 h; procedure, shortened: as §1
# A-375 [6] = assay: Cytotoxicity activity against human A375 cells at 50 uM after 24 hrs by NRU assay; type: functional; details: A-375, 24 h; procedure, shortened: as §1
# B16 [7] = assay: Cytotoxicity activity against mouse B16 cells after 24 hrs by NRU assay; type: functional, cell-based; details: B16, 24 h; procedure, shortened: as §1
# A-375 [8] = assay: Cytotoxicity activity against human A375 cells after 24 hrs by NRU assay; type: functional, cell-based; details: A-375, 24 h; procedure, shortened: as §1
SMILES,inhibition at 50 µM (B16 [1]) [%],inhibition at 50 µM (B16 [2]) [%],IC50 (B16 [3]) [µM],IC50 (A-375 [4]) [µM],inhibition at 50 µM (A-375 [5]) [%],inhibition at 50 µM (A-375 [6]) [%],IC50 (B16 [7]) [µM],IC50 (A-375 [8]) [µM]
N[C@@H](CCC(=O)NNc1cccc(O)c1)C(=O)O,100,100,12,> 50,14,8,12,> 50
COC1=C(NC(CO)CO)C[C@@](O)(CO)CC1=O [MYCOSPORINE SERINOL],34,85,27,> 50,20,11,> 50,> 50
O=C(CC[C@H](NC(=O)OCc1ccccc1)C(=O)OCc1ccccc1)NNc1ccccc1OCc1ccccc1,96,100,15,30,69,77,21,29
COc1cc([C@@H]2c3cc4c(cc3[C@@H](O[C@@H]3O[C@@H]5CO[C@@H](C)O[C@H]5[C@H](O)[C@H]3O)[C@H]3COC(=O)[C@H]23)OCO4)cc(OC)c1O [ETOPOSIDE],100,100,0.13,12,100,100,9,19
O=C(CC[C@H](NC(=O)OCc1ccccc1)C(=O)OCc1ccccc1)NNc1cccc(OCc2ccccc2)c1,100,100,14.5,29,73,80,8,28
O=C(CC[C@H](NC(=O)OCc1ccccc1)C(=O)OCc1ccccc1)NNc1ccc(OCc2ccccc2)cc1,100,100,0.6,> 50,19,4,5,> 50
N[C@@H](CCC(=O)NNc1ccc(O)cc1)C(=O)O [XANTHODERMINE],100,100,0.7,> 50,31,12,1.6,> 50
